Measured values from ChEMBL document CHEMBL1772963, “Isolation and structure of homotemsirolimuses A, B, and C” (J Nat Prod, 2011).
pIC50: −log10 of the molar value.

Key:
[1] = Antiproliferative activity against human MDA468 cells after 3 days by MTS assay; assay type: functional, cell-based; details: MDA-MB-468, 72 h
Method in brief: (§1)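 Cells seeded in 96-well plates for 24 h, then treated with vehicle or a range of compound doses for 3 days. Viable cell density read by MTS assay. IC50 taken from plots of percent inhibition versus vehicle control.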

[2] = molecular target: Serine/threonine-protein kinase mTOR (Homo sapiens, UniProt P42345); test: Inhibition of FKBP12-independent human recombinant mTOR expressed in HEK293 cells using His6-S6K1 as a substrate by DELFIA assay; assay type: cell-based
Method in brief: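 Recombinant mTOR kinase activity measured with no FKBP12 present, with vehicle or a range of compound doses. IC50 derived by plotting percent inhibition relative to control.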

LNCaP = test: Antiproliferative activity against human LNCAP cells after 3 days by MTS assay; assay type: functional, cell-based; details: 72 h; method in brief: as §1

Row | SMILES | pIC50 [1] | pIC50 [2] | pIC50 (LNCaP)
1 | CC[C@@H]1CC[C@H]2C[C@H](OC)/C(C)=C/C=C/C=C/[C@@H](C)C[C@@H](C)C(=O)[C@H](OC)[C@H](O)/C(C)=C/[C@@H](C)C(=O)C[C@@H]([C@H](C)C[C@@H]3CC[C@@H](OC(=O)C(C)(CO)CO)[C@H](OC)C3)OC(=O)[C@@H]3CCCCN3C(=O)C(=O)[C@]1(O)O2 [HOMOTEMSIROLIMUS A] | 9.00 | 5.74 | 8.60
2 | CC[C@@H]1/C=C(\C)[C@@H](O)[C@@H](OC)C(=O)[C@H](C)C[C@H](C)/C=C/C=C/C=C(\C)[C@@H](OC)C[C@@H]2CC[C@@H](C)[C@@](O)(O2)C(=O)C(=O)N2CCCC[C@H]2C(=O)O[C@H]([C@H](C)C[C@@H]2CC[C@@H](OC(=O)C(C)(CO)CO)[C@H](OC)C2)CC1=O [HOMOTEMSIROLIMUS C] | 8.30 | 5.68 | 8.10
3 | CO[C@H]1C[C@@H]2CC[C@@H](C)[C@@](O)(O2)C(=O)C(=O)N2CCCC[C@H]2C(=O)O[C@H]([C@H](C)C[C@@H]2CC[C@@H](OC(=O)C(C)(CO)CO)[C@H](OC)C2)CC(=O)[C@H](C)/C=C(\C)[C@@H](O)[C@@H](OC)C(=O)[C@H](C)C[C@H](C)/C=C/C=C/C=C/1C [TEMSIROLIMUS] | 8.10 | 5.75 | 9.30
4 | CC[C@@H]1/C=C/C=C/C=C(\C)[C@@H](OC)C[C@@H]2CC[C@@H](C)[C@@](O)(O2)C(=O)C(=O)N2CCCC[C@H]2C(=O)O[C@H]([C@H](C)C[C@@H]2CC[C@@H](OC(=O)C(C)(CO)CO)[C@H](OC)C2)CC(=O)[C@H](C)/C=C(\C)[C@@H](O)[C@@H](OC)C(=O)[C@H](C)C1 [HOMOTEMSIROLIMUS B] | 8.30 | 5.60 | 7.89
